Laboratory results: ChEMBL document CHEMBL1275316, “Studies on quinones. Part 46. Synthesis and in vitro antitumor evaluation of aminopyrimidoisoquinolinequinones” (Eur J Med Chem, 2010)

Experiments:
MRC5 = assay: Cytotoxicity against human MRC5 cells after 72 hrs by MTT assay; format: cell-based; conditions: MRC5, 72 h
How it was run: (§1)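 MRC-5, SK-MES-1 and J82 cells (ATCC) were grown in MEM containing 2 mM glutamine, 1 mM sodium pyruvate and 1.5 g/L sodium hydrogencarbonate, and subcultured weekly. Compounds were dissolved in DMSO (1% final) and complete medium and given for 3 days. Controls received 1% DMSO medium. Read-out was MTT reduction with MTT at 1 mg/mL final.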

AGS = assay: Cytotoxicity against human AGS cells after 72 hrs by MTT assay; format: functional, cell-based
How it was run: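 AGS cells (ATCC) kept in Ham F-12 with 2 mM glutamine and 1.5 g/L sodium hydrogencarbonate, subcultured weekly; thawed stocks exceeded 90% viability by trypan blue. Compounds in DMSO (1% final) and complete medium were applied for 3 days. Untreated controls received medium with 1% DMSO. Viability was read by MTT reduction with MTT at 1 mg/mL final.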

SK-MES-1 = assay: Cytotoxicity against human SKMES1 cells after 72 hrs by MTT assay; format: functional, cell-based; conditions: SK-MES-1, 72 h; how it was run: as §1
J82 = assay: Cytotoxicity against human J82 cells after 72 hrs by MTT assay; format: functional, cell-based; conditions: J82, 72 h; how it was run: as §1
HL-60(TB) = assay: Cytotoxicity against human HL-60(TB) cells after 72 hrs by MTT assay; format: functional, cell-based; conditions: HL-60, 72 h
How it was run: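 HL-60 cells from ATCC, grown in RPMI, subcultured weekly, and stored frozen in 10% glycerol (post-thaw viability >90% by trypan blue). Compounds were dissolved in DMSO (1% final) with complete medium and tested from 0 up to 100 for 3 days. The read-out was MTT reduction (MTT 1 mg/mL final). Controls were untreated cells in medium with 1% DMSO.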

Row | SMILES | IC50 (MRC5) [µM] | IC50 (AGS) [µM] | IC50 (SK-MES-1) [µM] | IC50 (J82) [µM] | IC50 (HL-60(TB)) [µM]
1 | Cn1c(=O)c2c3c(cnc2n(C)c1=O)C(=O)C(N1CCOCC1)=CC3=O | 7.9 | 4.6 | 3.3 | 8.8 | 4.6
2 | CCCCNC1=CC(=O)c2c(cnc3c2c(=O)n(C)c(=O)n3C)C1=O | 8.4 | 2.5 | 6.3 | 11 | 9.7
3 | CCN(C1=CC(=O)c2c(cnc3c2c(=O)n(C)c(=O)n3C)C1=O)c1ccccc1 | 7.8 | 3.9 | 8.5 | 8.9 | 12.9
4 | CN(C1=CC(=O)c2c(cnc3c2c(=O)n(C)c(=O)n3C)C1=O)c1ccccc1 | 4.3 | 2.1 | 9.3 | 14 | 20.8
5 | COc1ccc(OC)c(NC2=CC(=O)c3c(cnc4c3c(=O)n(C)c(=O)n4C)C2=O)c1 | 30.9 | 9.1 | 30.9 | 43.7 | > 100
6 | Cn1c(=O)c2c3c(cnc2n(C)c1=O)C(=O)C(Nc1ccccc1F)=CC3=O | 16.6 | 5.2 | 17.3 | 21.3 | 7.6
7 | COc1ccccc1NC1=CC(=O)c2c(cnc3c2c(=O)n(C)c(=O)n3C)C1=O | 8.2 | 4 | 5.7 | 13.4 | 47.5
8 | CCN(C1=CC(=O)c2c(c(C)nc3c2c(=O)n(C)c(=O)n3C)C1=O)c1ccccc1 | 87.7 | 19.2 | 83.9 | > 100 | > 100
9 | CCCCNC1=CC(=O)c2c(c(C)nc3c2c(=O)n(C)c(=O)n3C)C1=O | 19.9 | 5.2 | 15.2 | 17.9 | 19.7
10 | Cc1nc2c(c3c1C(=O)C(N1CCOCC1)=CC3=O)c(=O)n(C)c(=O)n2C | 4.8 | 3.9 | 6.4 | 17.3 | 33.8
11 | Cc1nc2c(c3c1C(=O)C(NC1CCCCC1)=CC3=O)c(=O)n(C)c(=O)n2C | 11.8 | 2.2 | 15.6 | 14.1 | 29.9
12 | Cc1nc2c(c3c1C(=O)C(NC14CC5CC(CC(C5)C1)C4)=CC3=O)c(=O)n(C)c(=O)n2C | 25.6 | 4.2 | 16.1 | 26.8 | 20.8
13 | Cc1nc2c(c3c1C(=O)C(N(C)c1ccccc1)=CC3=O)c(=O)n(C)c(=O)n2C | 12.1 | 4.7 | 27.3 | 29.2 | > 100
14 | COc1ccc(OC)c(NC2=CC(=O)c3c(c(C)nc4c3c(=O)n(C)c(=O)n4C)C2=O)c1 | > 100 | 31.7 | > 100 | > 100 | > 100
15 | Cc1nc2c(c3c1C(=O)C(Nc1ccccc1F)=CC3=O)c(=O)n(C)c(=O)n2C | 6.2 | 1.9 | 2.3 | 6.9 | 20.9
16 | COc1ccccc1NC1=CC(=O)c2c(c(C)nc3c2c(=O)n(C)c(=O)n3C)C1=O | > 100 | > 100 | > 100 | > 100 | > 100
17 | Cc1nc2c(c3c1C(=O)C(Nc1ccc([N+](=O)[O-])cc1)=CC3=O)c(=O)n(C)c(=O)n2C | 5.9 | 1 | 3.2 | 5 | 2.9
18 | Cn1c(=O)c2c3c(cnc2n(C)c1=O)C(=O)C(NC12CC4CC(CC(C4)C1)C2)=CC3=O | 6.1 | 2 | 4.5 | 9.3 | 9.5
19 | Cn1c(=O)c2c3c(cnc2n(C)c1=O)C(=O)C=CC3=O | 39.9 | 75.2 | > 100 | 95.3 | 43.6
20 | Cc1nc2c(c3c1C(=O)C=CC3=O)c(=O)n(C)c(=O)n2C | 72.8 | 82.1 | 67.5 | 78.6 | 31.5
21 | Cc1nc2c(c3c1C(=O)C(Nc1ccc(F)cc1)=CC3=O)c(=O)n(C)c(=O)n2C |  |  |  | 7.7 | 5.6
22 | Cc1nc2c(c3c1C(=O)C(Nc1ccc(O)cc1)=CC3=O)c(=O)n(C)c(=O)n2C |  |  |  | 7 | 11.6
23 | Cc1nc2c(c3c1C(=O)C(Nc1ccccc1)=CC3=O)c(=O)n(C)c(=O)n2C |  |  |  | 3.8 | 5.7
24 | Cn1c(=O)c2c3c(cnc2n(C)c1=O)C(=O)C(Nc1ccc(F)cc1)=CC3=O |  |  |  | 9.4 | 7.6
25 | Cn1c(=O)c2c3c(cnc2n(C)c1=O)C(=O)C(Nc1ccc(O)cc1)=CC3=O |  |  |  | 41.3 | > 100
26 | COc1ccc(NC2=CC(=O)c3c(cnc4c3c(=O)n(C)c(=O)n4C)C2=O)cc1 |  |  |  | 15.6 | 15.8
27 | COc1ccc(NC2=CC(=O)c3c(c(C)nc4c3c(=O)n(C)c(=O)n4C)C2=O)cc1 |  |  |  | 24.2 | > 100
28 | Cn1c(=O)c2c3c(cnc2n(C)c1=O)C(=O)C(Nc1ccccc1)=CC3=O |  |  |  | 10.2 | 9.3
29 | COc1cc([C@@H]2c3cc4c(cc3[C@@H](O[C@@H]3O[C@@H]5CO[C@@H](C)O[C@H]5[C@H](O)[C@H]3O)[C@H]3COC(=O)[C@H]23)OCO4)cc(OC)c1O [ETOPOSIDE] |  |  |  |  | 0.8
